Measured values as given in ChEMBL document CHEMBL1132961 (J Med Chem, 2000).

Key:
[1] = Effective concentration required for antiviral activity against HIV-1 1002-60 in PBMC cells; assay type: functional, cell-based; conditions: Homo sapiens
Summary of the method: (§1)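 PBMC cells infected with HIV-1 clinical isolates, using an XTT cytopathic assay similar to the CEM assay. EC50 read as protection from viral cytopathic effect.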

[2] = Effective concentration required for antiviral activity against HIV-1 1026-60 in PBMC cells; assay type: functional, cell-based; conditions: Homo sapiens; summary of the method: as §1
[3] = Tested for cytotoxic activity against HIV-1 144-44 in PBMC cells; assay type: cell-based; conditions: human, read-out: TC50 (the source's name)
[4] = Effective concentration required for antiviral activity against HIV-1 144-44 in PBMC cells; assay type: functional, cell-based; conditions: Homo sapiens; summary of the method: as §1
[5] = Tested for cytotoxic activity against HIV-1 1002-60 in PBMC cells; assay type: cell-based; conditions: human, read-out: TC50 (the source's name)
[6] = Tested for cytotoxic activity against HIV-1 1026-60 in PBMC cells; assay type: cell-based; conditions: human, read-out: TC50 (the source's name)
[7] = Effective concentration required for antiviral activity against HIV-1 RoJo in PBMC cells; assay type: functional, cell-based; conditions: Homo sapiens; summary of the method: as §1
[8] = Effective concentration required for antiviral activity against HIV-1 TEKI in PBMC cells; assay type: functional, cell-based; conditions: Homo sapiens; summary of the method: as §1
[9] = system: Human immunodeficiency virus 1; assay: Effective concentration at which 50% of the HIV-IIIB-infected human lymphocyte-derived CEM cells protected from HIV-1 infection; conditions: Human immunodeficiency virus 1, CCRF-CEM
[10] = Concentration which elicits cytotoxicity in 50% of uninfected human lymphocyte derived CEM cells; assay type: cell-based, CCRF-CEM; conditions: uninfected CCRF-CEM cells, read-out: TC50 (the source's name)
Summary of the method: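 Cytotoxicity measured in uninfected human lymphocyte-derived CEM cells by XTT protocol.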

[11] = Effective concentration required for antiviral activity against HIV-1 SLKA in PBMC cells; assay type: functional, cell-based; conditions: Homo sapiens; summary of the method: as §1
[12] = target: T1, Human immunodeficiency virus type 1 protease (Human immunodeficiency virus 1, UniProt Q72874); assay: Activity of potent nonpeptidic inhibitor against protease
Summary of the method: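 Incubated with 40 µM His-Lys-Ala-Arg-Val-Leu-(p-NO₂-Phe)-Glu-Ala-Nle-Ser-NH₂ in 1.0% DMSO, pH 6.2 MES buffer (DTT, NaCl, EDTA, PEG 8000) for 60 min at 37 °C, then TFA quench. Substrate and product separated by reverse-phase HPLC, read at 220 nm. % control = conversion with inhibitor / conversion without × 100; IC50 derived.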

[13] = Effective concentration required for antiviral activity against HIV-1 WeJo in PBMC cells; assay type: functional, cell-based; conditions: Homo sapiens; summary of the method: as §1
[14] = target: T2, CYP3A4 (Homo sapiens, UniProt P08684); assay: Residual activity of cytochrome P4503A4 at 10 uM
T2 sequence (P08684 whole entry): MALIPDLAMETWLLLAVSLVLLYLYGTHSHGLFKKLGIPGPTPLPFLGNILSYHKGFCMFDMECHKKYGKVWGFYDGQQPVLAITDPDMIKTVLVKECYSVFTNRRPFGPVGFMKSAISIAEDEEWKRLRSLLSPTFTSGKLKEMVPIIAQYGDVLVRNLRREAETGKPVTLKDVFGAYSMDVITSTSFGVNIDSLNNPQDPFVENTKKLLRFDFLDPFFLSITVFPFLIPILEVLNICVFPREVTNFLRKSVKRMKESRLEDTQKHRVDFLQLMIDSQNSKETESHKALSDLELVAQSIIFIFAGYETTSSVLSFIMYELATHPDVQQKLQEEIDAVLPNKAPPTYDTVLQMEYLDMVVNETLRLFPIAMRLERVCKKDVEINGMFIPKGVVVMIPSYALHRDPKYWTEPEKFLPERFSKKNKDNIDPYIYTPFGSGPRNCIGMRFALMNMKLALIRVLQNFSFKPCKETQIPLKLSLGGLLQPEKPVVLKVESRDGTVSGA

[15] = target: T3, CYP2C9 (Homo sapiens, UniProt P11712); assay: Residual activity of cytochrome P450 2C9 at 1 uM
T3 sequence (P11712 whole entry): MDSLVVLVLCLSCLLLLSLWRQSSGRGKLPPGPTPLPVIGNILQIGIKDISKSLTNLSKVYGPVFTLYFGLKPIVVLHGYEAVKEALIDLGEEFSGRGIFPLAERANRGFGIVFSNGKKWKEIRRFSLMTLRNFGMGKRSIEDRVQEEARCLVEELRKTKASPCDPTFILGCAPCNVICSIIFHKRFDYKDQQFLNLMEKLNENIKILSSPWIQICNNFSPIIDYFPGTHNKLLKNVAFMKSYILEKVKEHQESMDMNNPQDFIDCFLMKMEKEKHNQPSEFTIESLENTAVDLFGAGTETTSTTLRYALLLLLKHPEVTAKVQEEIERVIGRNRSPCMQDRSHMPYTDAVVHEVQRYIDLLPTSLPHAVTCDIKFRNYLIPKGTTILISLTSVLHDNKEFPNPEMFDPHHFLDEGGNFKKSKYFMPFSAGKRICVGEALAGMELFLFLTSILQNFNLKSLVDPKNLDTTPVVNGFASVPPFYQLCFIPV

[16] = target: T2, CYP3A4; assay: Residual activity of cytochrome P4503A4 at 100 uM
[17] = target: T2, CYP3A4; assay: Residual activity of cytochrome P4503A4 at 1 uM
[18] = target: T3, CYP2C9; assay: Residual activity of cytochrome P450 at 10 uM
[19] = Tested for maximum plasma concentration in mice; assay type: ADME, organism-based; conditions: mouse
Summary of the method: (§2)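 Mice dosed orally by gavage at 25 mg/kg. Vehicle was usually 20% 0.1 N NaOH/80% 0.5% methylcellulose, and in two cases 20% 0.1 N NaOH/80% PEG 400. Plasma Cmax and AUC measured; AUC not determined where Cmax was too low.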

[20] = target: T1, Human immunodeficiency virus type 1 protease; assay: Tested for binding affinity against HIV protease
[21] = AUC value in mice; assay type: ADME, organism-based; conditions: mouse, plasma; summary of the method: as §2
[22] = pooled result: one value given for 5 cell lines, strains, targets or settings

SMILES | EC50 [2] [nM] | EC50 [4] [nM] | CC50 [6] [nM] | EC50 [9] [nM] | CC50 [10] [nM] | IC50 [12] [nM] | Cmax [19] [nM] | also measured
CC(C)(C)NC(=O)[C@@H]1C[C@@H]2CCCC[C@@H]2CN1C[C@@H](O)[C@H](Cc1ccccc1)NC(=O)[C@H](CC(N)=O)NC(=O)c1ccc2ccccc2n1 | 19400 | 11100 | > 50000 | – | – | – | – | EC50 [1]: 14500 nM; CC50 [3]: > 50000 nM; CC50 [5]: > 50000 nM
Cc1cc(SC2=C(O)OC(CCc3ccc(O)cc3)(C(C)C)CC2=O)c(C(C)(C)C)cc1OS(C)(=O)=O (stereo unspecified) | 1120 | 730 | > 100000 | 600 | > 100000 | 2.2 | – | EC50 [1]: 1840 nM; EC50 [7]: 1240 nM; EC50 [8]: 1930 nM; EC50 [11]: 1790 nM; CC50 [3, 22]: > 100000 nM; EC50 [13]: 2050 nM; CC50 [5]: > 100000 nM
Cc1cc(SC2=C(O)OC(CCc3ccc(O)cc3)(C(C)C)CC2=O)c(C(C)(C)C)cc1OS(=O)(=O)c1ccc(C#N)cc1 (stereo unspecified) | – | – | – | 600 | 67000 | 4.5 | – | residual activity at 10 µM [14]: 34.6%; residual activity at 1 µM [15]: 83.5%; residual activity at 100 µM [16]: 6.86%; residual activity at 1 µM [17]: 79%; residual activity at 10 µM [18]: 18.1%
Cc1cc(SC2=C(O)OC(CCc3ccccc3)(C(C)C)CC2=O)c(C(C)(C)C)cc1NS(=O)(=O)c1ccc(C#N)cc1 (stereo unspecified) | – | – | – | 500 | 66000 | 9.1 | 2000 | –
Cc1cc(SC2=C(O)OC(CCc3ccc(O)cc3)(C(C)C)CC2=O)c(C(C)(C)C)cc1OS(=O)(=O)c1cccs1 (stereo unspecified) | 1420 | 540 | > 100000 | 2400 | 72000 | 21.8 | – | EC50 [7]: 700 nM; EC50 [8]: 780 nM; EC50 [11]: 500 nM; CC50 [3, 22]: > 100000 nM; EC50 [13]: 390 nM
Cc1cc(SC2=C(O)OC(CCc3ccccc3)(C(C)C)CC2=O)c(C(C)(C)C)cc1NS(=O)(=O)c1ccccn1 (stereo unspecified) | – | – | – | 700 | 67000 | 3 | 1140 | –
Cc1cc(SC2=C(O)OC(CCc3ccc(O)cc3)(C(C)C)CC2=O)c(C(C)(C)C)cc1NS(=O)(=O)c1ccc(C#N)cc1 (stereo unspecified) | – | – | – | 1600 | 85000 | 2.2 | – | Ki [20]: 0.41 nM
Cc1cc(SC2=C(O)OC(CCc3ccc(O)cc3)(C(C)C)CC2=O)c(C(C)(C)C)cc1NS(=O)(=O)c1ccc(C(F)(F)F)cn1 (stereo unspecified) | – | – | – | 4300 | 68000 | – | 1270 | AUC [21]: 980 ng·h/mL
Cc1cc(SC2=C(O)OC(CCc3ccccc3)(C(C)C)CC2=O)c(C(C)(C)C)cc1NS(C)(=O)=O (stereo unspecified) | – | – | – | 1600 | > 100000 | – | – | Ki [20]: 0.83 nM
Cc1cc(SC2=C(O)OC(CCc3ccc(O)cc3)(C(C)C)CC2=O)c(C(C)(C)C)cc1OS(=O)(=O)c1cccnc1 (stereo unspecified) | – | – | – | 1600 | 76000 | 3.5 | 630 | –
